Assay results: ChEMBL document CHEMBL4828740, “Discovery of Quinoxaline-Based P1-P3 Macrocyclic NS3/4A Protease Inhibitors with Potent Activity against Drug-Resistant Hepatitis C Virus Variants” (J Med Chem, 2021)

What follows are compounds tested on Hepatitis C virus (assay: Antiviral activity against HCV genotype 1b harboring D168A mutant infected in human Huh7 cells incubated for 96 hrs by luciferase assay). Conditions: subtype 1b, Huh-7, 96 h.
Type: functional, organism-based, Hepacivirus hominis
Procedure, shortened: (§1)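 Con1 (GT-1b) luciferase reporter replicon carrying the H77 (GT-1a) NS3 protease region, with the mutation introduced by megaprimer site-directed mutagenesis. Cured Huh7 cells were grown in DMEM with 10% heat-inactivated FBS and 0.1 mM non-essential amino acids, electroporated with replicon RNA transcripts, and kept with serially diluted inhibitor. EC50 was taken directly from the inhibition curves.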

`COc1ccc2nc(O[C@@H]3C[C@H]4C(=O)N[C@]5(C(=O)NS(=O)(=O)C6(C)CC6)C[C@H]5/C=C/CCCCC[C@H](NC(=O)OCC(C)C)C(=O)N4C3)c(C(F)(F)F)nc2c1` and `COc1ccc2nc(O[C@@H]3C[C@H]4C(=O)N[C@]5(C(=O)NS(=O)(=O)C6(C)CC6)C[C@H]5/C=C/CCCCC[C@H](NC(=O)O[C@H](C)C5CC5)C(=O)N4C3)c(C(F)(F)F)nc2c1` are within 1.5-fold of each other in EC50: 15 nM for the first, 19 nM for the second.

First: COc1ccc2nc(C)c(O[C@@H]3C[C@H]4C(=O)N[C@]5(C(=O)NS(=O)(=O)C6(C)CC6)C[C@H]5/C=C/CCCCC[C@H](NC(=O)OC5(C)CCCC5)C(=O)N4C3)nc2c1
Second: COc1ccc2nc(O[C@@H]3C[C@H]4C(=O)N[C@]5(C(=O)NS(=O)(=O)C6(C)CC6)C[C@H]5/C=C/CCCCC[C@H](NC(=O)OC5(C)CCCC5)C(=O)N4C3)c(C(F)(F)F)nc2c1
The EC50 of the first is 3.4-fold lower: 4.7 nM for the first, 16 nM for the second.

Compared with `COc1ccc2nc(C)c(O[C@@H]3C[C@H]4C(=O)N[C@]5(C(=O)NS(=O)(=O)C6(C)CC6)C[C@H]5/C=C/CCCCC[C@H](NC(=O)O[C@@H](C)C(C)C)C(=O)N4C3)nc2c1`, `COc1ccc2nc(C)c(O[C@@H]3C[C@H]4C(=O)N[C@]5(C(=O)NS(=O)(=O)C6(C)CC6)C[C@H]5/C=C/CCCCC[C@H](NC(=O)O[C@@H](C)C5CC5)C(=O)N4C3)nc2c1` is 2.8-fold higher in EC50: 3.6 nM for the first, 10 nM for the second.

Going from `COc1ccc2nc(O[C@@H]3C[C@H]4C(=O)N[C@]5(C(=O)NS(=O)(=O)C6(C)CC6)C[C@H]5/C=C/CCCCC[C@H](NC(=O)OC5CC5)C(=O)N4C3)c(C(F)(F)F)nc2c1` to `COc1ccc2nc(O[C@@H]3C[C@H]4C(=O)N[C@]5(C(=O)NS(=O)(=O)C6(C)CC6)C[C@H]5/C=C/CCCCC[C@H](NC(=O)O[C@H](C)C(F)(F)F)C(=O)N4C3)c(C(F)(F)F)nc2c1`, the EC50 falls from 14 nM to 7.3 nM (1.9-fold). The second is the more potent here.

What follows are compounds tested against T1, Hepatitis C virus serine protease, NS3/NS4A (Hepatitis C virus, UniProt A3EZI9+D2K2A8) (assay: Inhibition of HCV GT-3a NS3/4a protease using Ac-DE-D(Edans)-EE-Abu-c-[COO]-AS-K(Dabcy1)-NH2 preincubated for 1 hr followed by substrate addition). Conditions: not given.
Type: protein-complex assay, Hepatitis C virus subtype 3a

`COc1ccc2nc(C)c(O[C@@H]3C[C@H]4C(=O)N[C@]5(C(=O)NS(=O)(=O)C6(C)CC6)C[C@H]5/C=C/CCCCC[C@H](NC(=O)OC5(C)CCCC5)C(=O)N4C3)nc2c1` and `COc1ccc2nc(O[C@@H]3C[C@H]4C(=O)N[C@]5(C(=O)NS(=O)(=O)C6(C)CC6)C[C@H]5/C=C/CCCCC[C@H](NC(=O)OC5(C)CCCC5)C(=O)N4C3)c(C(F)(F)F)nc2c1` are within 1.5-fold of each other in Ki: 150 nM for the first, 161 nM for the second.

`COc1ccc2nc(O[C@@H]3C[C@H]4C(=O)N[C@]5(C(=O)NS(=O)(=O)C6(C)CC6)C[C@H]5/C=C/CCCCC[C@H](NC(=O)OC5CC5)C(=O)N4C3)c(C(F)(F)F)nc2c1` and `COc1ccc2nc(O[C@@H]3C[C@H]4C(=O)N[C@]5(C(=O)NS(=O)(=O)C6(C)CC6)C[C@H]5/C=C/CCCCC[C@H](NC(=O)O[C@H](C)C(F)(F)F)C(=O)N4C3)c(C(F)(F)F)nc2c1` are within 1.5-fold of each other in Ki: 522 nM for the first, 490 nM for the second.

The compounds below were run against T1, Hepatitis C virus serine protease, NS3/NS4A (assay: Inhibition of HCV GT-1a NS3/4a protease using Ac-DE-D(Edans)-EE-Abu-c-[COO]-AS-K(Dabcy1)-NH2 preincubated for 1 hr followed by substrate addition). Conditions: not given.
Type: protein complex, Hepatitis C virus subtype 1a

First: COc1ccc2nc(O[C@@H]3C[C@H]4C(=O)N[C@]5(C(=O)NS(=O)(=O)C6(C)CC6)C[C@H]5/C=C/CCCCC[C@H](NC(=O)OCC(C)C)C(=O)N4C3)c(C(F)(F)F)nc2c1
Second: COc1ccc2nc(O[C@@H]3C[C@H]4C(=O)N[C@]5(C(=O)NS(=O)(=O)C6(C)CC6)C[C@H]5/C=C/CCCCC[C@H](NC(=O)O[C@H](C)C5CC5)C(=O)N4C3)c(C(F)(F)F)nc2c1
The Ki of the first is 3-fold lower: 4 nM for the first, 12 nM for the second.

Compared with `COc1ccc2nc(C)c(O[C@@H]3C[C@H]4C(=O)N[C@]5(C(=O)NS(=O)(=O)C6(C)CC6)C[C@H]5/C=C/CCCCC[C@H](NC(=O)OC5(C)CCCC5)C(=O)N4C3)nc2c1`, `COc1ccc2nc(O[C@@H]3C[C@H]4C(=O)N[C@]5(C(=O)NS(=O)(=O)C6(C)CC6)C[C@H]5/C=C/CCCCC[C@H](NC(=O)OC5(C)CCCC5)C(=O)N4C3)c(C(F)(F)F)nc2c1` is 2-fold lower in Ki: 1.8 nM for the first, 0.9 nM for the second. The second binds more tightly here.

`COc1ccc2nc(C)c(O[C@@H]3C[C@H]4C(=O)N[C@]5(C(=O)NS(=O)(=O)C6(C)CC6)C[C@H]5/C=C/CCCCC[C@H](NC(=O)O[C@@H](C)C(C)C)C(=O)N4C3)nc2c1` and `COc1ccc2nc(C)c(O[C@@H]3C[C@H]4C(=O)N[C@]5(C(=O)NS(=O)(=O)C6(C)CC6)C[C@H]5/C=C/CCCCC[C@H](NC(=O)O[C@@H](C)C5CC5)C(=O)N4C3)nc2c1` are within 1.5-fold of each other in Ki: 1.9 nM for the first, 1.8 nM for the second.

Going from `COc1ccc2nc(O[C@@H]3C[C@H]4C(=O)N[C@]5(C(=O)NS(=O)(=O)C6(C)CC6)C[C@H]5/C=C/CCCCC[C@H](NC(=O)OC5CC5)C(=O)N4C3)c(C(F)(F)F)nc2c1` to `COc1ccc2nc(O[C@@H]3C[C@H]4C(=O)N[C@]5(C(=O)NS(=O)(=O)C6(C)CC6)C[C@H]5/C=C/CCCCC[C@H](NC(=O)O[C@H](C)C(F)(F)F)C(=O)N4C3)c(C(F)(F)F)nc2c1`, the Ki falls from 14 nM to 2.8 nM (5-fold).

What follows are compounds tested on Hepatitis C virus (assay: Antiviral activity against HCV genotype 1b infected in human Huh7 cells incubated for 96 hrs by luciferase assay). Conditions: Huh-7, 96 h.
Type: functional, organism-based, Hepacivirus hominis
Procedure, shortened: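 Con1 (GT-1b) luciferase reporter replicon carrying the H77 (GT-1a) NS3 protease region, either WT or with A156T or D168A introduced by megaprimer mutagenesis. Cured Huh7 cells grown in DMEM with 10% heat-inactivated FBS and 0.1 mM non-essential amino acids. Cells electroporated with replicon RNA and kept with serially diluted inhibitor.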

Compared with `COc1ccc2nc(O[C@@H]3C[C@H]4C(=O)N[C@]5(C(=O)NS(=O)(=O)C6(C)CC6)C[C@H]5/C=C/CCCCC[C@H](NC(=O)OCC(C)C)C(=O)N4C3)c(C(F)(F)F)nc2c1`, `COc1ccc2nc(O[C@@H]3C[C@H]4C(=O)N[C@]5(C(=O)NS(=O)(=O)C6(C)CC6)C[C@H]5/C=C/CCCCC[C@H](NC(=O)O[C@H](C)C5CC5)C(=O)N4C3)c(C(F)(F)F)nc2c1` is 1.8-fold lower in EC50: 4.8 nM for the first, 2.6 nM for the second. The second is the more potent here.

Compared with `COc1ccc2nc(C)c(O[C@@H]3C[C@H]4C(=O)N[C@]5(C(=O)NS(=O)(=O)C6(C)CC6)C[C@H]5/C=C/CCCCC[C@H](NC(=O)OC5(C)CCCC5)C(=O)N4C3)nc2c1`, `COc1ccc2nc(O[C@@H]3C[C@H]4C(=O)N[C@]5(C(=O)NS(=O)(=O)C6(C)CC6)C[C@H]5/C=C/CCCCC[C@H](NC(=O)OC5(C)CCCC5)C(=O)N4C3)c(C(F)(F)F)nc2c1` is 1.6-fold higher in EC50: 3.7 nM for the first, 5.8 nM for the second.

Going from `COc1ccc2nc(C)c(O[C@@H]3C[C@H]4C(=O)N[C@]5(C(=O)NS(=O)(=O)C6(C)CC6)C[C@H]5/C=C/CCCCC[C@H](NC(=O)O[C@@H](C)C(C)C)C(=O)N4C3)nc2c1` to `COc1ccc2nc(C)c(O[C@@H]3C[C@H]4C(=O)N[C@]5(C(=O)NS(=O)(=O)C6(C)CC6)C[C@H]5/C=C/CCCCC[C@H](NC(=O)O[C@@H](C)C5CC5)C(=O)N4C3)nc2c1`, the EC50 rises from 0.6 nM to 5.3 nM (8.8-fold).

`COc1ccc2nc(O[C@@H]3C[C@H]4C(=O)N[C@]5(C(=O)NS(=O)(=O)C6(C)CC6)C[C@H]5/C=C/CCCCC[C@H](NC(=O)OC5CC5)C(=O)N4C3)c(C(F)(F)F)nc2c1` and `COc1ccc2nc(O[C@@H]3C[C@H]4C(=O)N[C@]5(C(=O)NS(=O)(=O)C6(C)CC6)C[C@H]5/C=C/CCCCC[C@H](NC(=O)O[C@H](C)C(F)(F)F)C(=O)N4C3)c(C(F)(F)F)nc2c1` are within 1.5-fold of each other in EC50: 2 nM for the first, 1.6 nM for the second.

What follows are compounds tested on Hepatitis C virus (assay: Antiviral activity against HCV genotype 1b harboring A156T mutant infected in human Huh7 cells incubated for 96 hrs by luciferase assay). Conditions: subtype 1b, Huh-7, 96 h.
Type: functional, organism-based, Hepacivirus hominis
Procedure, shortened: as §1

Going from `COc1ccc2nc(O[C@@H]3C[C@H]4C(=O)N[C@]5(C(=O)NS(=O)(=O)C6(C)CC6)C[C@H]5/C=C/CCCCC[C@H](NC(=O)OCC(C)C)C(=O)N4C3)c(C(F)(F)F)nc2c1` to `COc1ccc2nc(O[C@@H]3C[C@H]4C(=O)N[C@]5(C(=O)NS(=O)(=O)C6(C)CC6)C[C@H]5/C=C/CCCCC[C@H](NC(=O)O[C@H](C)C5CC5)C(=O)N4C3)c(C(F)(F)F)nc2c1`, the EC50 falls from 91 nM to 44 nM (2.1-fold).

`COc1ccc2nc(C)c(O[C@@H]3C[C@H]4C(=O)N[C@]5(C(=O)NS(=O)(=O)C6(C)CC6)C[C@H]5/C=C/CCCCC[C@H](NC(=O)OC5(C)CCCC5)C(=O)N4C3)nc2c1` and `COc1ccc2nc(O[C@@H]3C[C@H]4C(=O)N[C@]5(C(=O)NS(=O)(=O)C6(C)CC6)C[C@H]5/C=C/CCCCC[C@H](NC(=O)OC5(C)CCCC5)C(=O)N4C3)c(C(F)(F)F)nc2c1` are within 1.5-fold of each other in EC50: 49 nM for the first, 70 nM for the second.

First: COc1ccc2nc(C)c(O[C@@H]3C[C@H]4C(=O)N[C@]5(C(=O)NS(=O)(=O)C6(C)CC6)C[C@H]5/C=C/CCCCC[C@H](NC(=O)O[C@@H](C)C(C)C)C(=O)N4C3)nc2c1
Second: COc1ccc2nc(C)c(O[C@@H]3C[C@H]4C(=O)N[C@]5(C(=O)NS(=O)(=O)C6(C)CC6)C[C@H]5/C=C/CCCCC[C@H](NC(=O)O[C@@H](C)C5CC5)C(=O)N4C3)nc2c1
The EC50 of the first is 18-fold lower: 7 nM for the first, 128 nM for the second. The first is the more potent here.

`COc1ccc2nc(O[C@@H]3C[C@H]4C(=O)N[C@]5(C(=O)NS(=O)(=O)C6(C)CC6)C[C@H]5/C=C/CCCCC[C@H](NC(=O)OC5CC5)C(=O)N4C3)c(C(F)(F)F)nc2c1` and `COc1ccc2nc(O[C@@H]3C[C@H]4C(=O)N[C@]5(C(=O)NS(=O)(=O)C6(C)CC6)C[C@H]5/C=C/CCCCC[C@H](NC(=O)O[C@H](C)C(F)(F)F)C(=O)N4C3)c(C(F)(F)F)nc2c1` are within 1.5-fold of each other in EC50: 36 nM for the first, 30 nM for the second.
